Measurements: publication PMC7034278 (Neural Regeneration Research, 2019)

Columns and labels:
Sambucus nigra lectin = experiment: Competition ELISA; conditions: by phage binding and competition ELISA
[1] = system: SK-N-SH human neuroblastoma cells; experiment: Cell viability assay; format: cell-based; conditions: 250 μM H2O2, 2 h, in comparison with the vehicle control group
Method in brief: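 SK-N-SH neuroblastoma cells were seeded at 1 × 10^4 per well and exposed to 250 μM H2O2 for 2 h. They were then cultured a further 48 h; peptide arms received 20 μg/mL. CCK-8 reagent was added for 2 h at 37°C, and absorbance was read at 490 nm. Five repeats; mean ± SEM; one-way ANOVA with Bonferroni post-hoc test.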

[2] = system: mouse cerebellar granule neurons; experiment: Neurite outgrowth assay, H2O2-stressed cerebellar granule neurons; format: cell-based; conditions: 250 μM H2O2, 2 h, in comparison with the vehicle control group
Method in brief: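 Primary cerebellar granule neurons from C57BL/6 mice were seeded at 2 × 10^4 cells on poly-D-lysine in Neurobasal A without B-27. They received 250 μM H2O2 for 2 h, then 24 h culture (peptide arms at 20 μg/mL). Cells were fixed in 4% formaldehyde and stained with crystal violet. Neurites at least one soma diameter long and free of cell contact were measured at 40×, about 50 cells per group. Three repeats.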

[3] = system: neural cell adhesion molecule L1; experiment: L1 immunofluorescence staining, H2O2-stressed SK-N-SH cells; format: cell-based, human; conditions: 250 μM H2O2, 2 h, in comparison with the control group
Method in brief: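 SK-N-SH cells were seeded at 1 × 10^4 per well, given 250 μM H2O2 for 2 h, then cultured 48 h (peptide arms at 20 μg/mL). Cells were fixed in 4% formaldehyde for 10 min and blocked with 10% donkey serum for 40 min. Anti-L1 mouse monoclonal (1:200) was applied overnight at 4°C, then Alexa 488 secondary (1:500) for 1 h, with DAPI mounting. Confocal L1 intensity was measured.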

[4] = system: SK-N-SH human neuroblastoma cells; conditions: previous study; ref Zhang et al., 2017; cited from earlier work

Row | Molecule | affinity to Sambucus nigra lectin (Sambucus nigra lectin) | survival of SK-N-SH cells after H2O2 alone [1] | neurite length after H2O2 alone [2] | L1 expression after H2O2 alone [3] | cell viability of SK-N-SH cells in response to H2O2 [4]
1 | H-PRHGKKPTNKRK-OH [mimetic peptide] | high affinity |  |  |  | 
2 | OO [H2O2] |  | reduced survival | reduced the lengths of neurites | reduced L1 expression | decreased in a dose- and time-dependent manner
